In general, IC50 refers to the concentration at which inhibition is half-maximal.

Bounds are passed on as bounds.

Assay [1] deals with Tyrosine-protein kinase Blk (Homo sapiens) (UniProt P51451). Description: Inhibition of recombinant human N-terminal GST-tagged full length BLK expressed in baculovirus infected Sf9 insect cells assessed as enzyme activity incubated for 15 mins by [gamma-33]ATP based scintillation counting method relative to control. More on the design: scale not given: the % may be the effect or the level left.
Chain of Tyrosine-protein kinase Blk (Homo sapiens) (P51451 2-505 limits assumed): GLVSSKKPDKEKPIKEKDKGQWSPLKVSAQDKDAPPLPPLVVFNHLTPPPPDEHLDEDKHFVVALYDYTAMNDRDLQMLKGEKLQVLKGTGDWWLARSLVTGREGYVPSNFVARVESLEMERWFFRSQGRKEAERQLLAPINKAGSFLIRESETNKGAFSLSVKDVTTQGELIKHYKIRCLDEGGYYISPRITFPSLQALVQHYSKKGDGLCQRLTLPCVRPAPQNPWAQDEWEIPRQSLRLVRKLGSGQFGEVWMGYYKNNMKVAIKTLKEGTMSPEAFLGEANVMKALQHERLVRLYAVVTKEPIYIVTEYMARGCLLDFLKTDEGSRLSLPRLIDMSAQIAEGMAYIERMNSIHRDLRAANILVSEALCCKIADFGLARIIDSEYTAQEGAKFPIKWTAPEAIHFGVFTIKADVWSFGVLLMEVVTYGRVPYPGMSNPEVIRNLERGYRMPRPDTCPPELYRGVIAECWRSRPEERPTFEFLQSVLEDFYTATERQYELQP

Assay [2] addresses T1, 3-phosphoinositide-dependent protein kinase 1 (Homo sapiens) (UniProt O15530).
T1 sequence (whole entry): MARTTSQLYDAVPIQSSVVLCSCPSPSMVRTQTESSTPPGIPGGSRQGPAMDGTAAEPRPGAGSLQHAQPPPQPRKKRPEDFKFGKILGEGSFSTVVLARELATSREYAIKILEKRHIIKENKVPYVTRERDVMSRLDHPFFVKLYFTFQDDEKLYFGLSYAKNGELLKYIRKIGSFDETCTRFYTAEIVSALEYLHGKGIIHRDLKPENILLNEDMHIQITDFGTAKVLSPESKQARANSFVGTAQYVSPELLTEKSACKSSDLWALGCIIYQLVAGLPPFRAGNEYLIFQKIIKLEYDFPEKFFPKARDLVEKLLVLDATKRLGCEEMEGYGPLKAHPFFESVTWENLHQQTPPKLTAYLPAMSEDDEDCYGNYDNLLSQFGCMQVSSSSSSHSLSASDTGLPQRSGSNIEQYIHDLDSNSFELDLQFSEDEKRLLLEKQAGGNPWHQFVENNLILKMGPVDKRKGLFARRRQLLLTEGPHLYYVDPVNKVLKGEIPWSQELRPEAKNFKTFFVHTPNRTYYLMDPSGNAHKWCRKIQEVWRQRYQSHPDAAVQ
Description: Inhibition of recombinant human N-terminal His-tagged full length PDK1 expressed in baculovirus infected Sf9 insect cells assessed as enzyme activity incubated for 15 mins by [gamma-33]ATP based scintillation counting method relative to control. The arrangement: scale not given: the % may be the effect or the level left.

The target in assay [3] is T2, Rhodopsin kinase GRK1 (Homo sapiens) (UniProt Q15835).
T2 sequence (whole entry): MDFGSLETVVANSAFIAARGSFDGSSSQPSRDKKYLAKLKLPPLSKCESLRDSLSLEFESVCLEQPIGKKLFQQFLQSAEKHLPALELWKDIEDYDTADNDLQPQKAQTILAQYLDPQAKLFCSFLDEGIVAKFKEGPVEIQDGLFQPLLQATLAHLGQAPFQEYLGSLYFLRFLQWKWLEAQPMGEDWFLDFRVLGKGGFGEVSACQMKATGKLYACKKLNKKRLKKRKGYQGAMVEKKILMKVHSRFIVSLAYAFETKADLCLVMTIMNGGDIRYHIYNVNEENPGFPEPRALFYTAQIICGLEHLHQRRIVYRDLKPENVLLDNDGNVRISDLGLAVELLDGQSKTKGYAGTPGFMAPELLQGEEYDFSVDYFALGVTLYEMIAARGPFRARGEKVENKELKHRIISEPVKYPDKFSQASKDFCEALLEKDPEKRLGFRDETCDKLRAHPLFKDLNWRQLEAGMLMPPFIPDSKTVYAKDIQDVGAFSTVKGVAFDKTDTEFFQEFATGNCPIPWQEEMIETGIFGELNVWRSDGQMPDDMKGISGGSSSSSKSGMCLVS
Briefly: Inhibition of GRK1 (unknown origin) assessed as enzyme activity incubated for 15 mins by [gamma-33]ATP based scintillation counting method relative to control. More on the design: scale not given: the % may be the effect or the level left.

For assay [4], the target named is Casein kinase I isoform alpha (Homo sapiens) (UniProt P48729). Briefly: Inhibition of CK1alpha1 (unknown origin) assessed as enzyme activity incubated for 15 mins by [gamma-33]ATP based scintillation counting method relative to control. The arrangement: scale not given: the % may be the effect or the level left.
Chain of Casein kinase I isoform alpha (Homo sapiens) (P48729 2-337 limits assumed): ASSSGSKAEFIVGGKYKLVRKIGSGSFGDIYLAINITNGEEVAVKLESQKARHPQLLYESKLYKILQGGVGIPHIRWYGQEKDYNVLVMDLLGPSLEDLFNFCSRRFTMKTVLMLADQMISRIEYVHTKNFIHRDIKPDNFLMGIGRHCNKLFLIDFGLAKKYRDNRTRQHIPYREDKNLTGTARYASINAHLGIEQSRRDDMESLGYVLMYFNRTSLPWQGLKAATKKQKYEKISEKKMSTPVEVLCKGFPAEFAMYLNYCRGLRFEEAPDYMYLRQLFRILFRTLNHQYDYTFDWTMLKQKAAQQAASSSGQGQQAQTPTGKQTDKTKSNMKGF
Assay [5] addresses T3, Ephrin type-A receptor 1 (Homo sapiens) (UniProt P21709).
T3 sequence (whole entry): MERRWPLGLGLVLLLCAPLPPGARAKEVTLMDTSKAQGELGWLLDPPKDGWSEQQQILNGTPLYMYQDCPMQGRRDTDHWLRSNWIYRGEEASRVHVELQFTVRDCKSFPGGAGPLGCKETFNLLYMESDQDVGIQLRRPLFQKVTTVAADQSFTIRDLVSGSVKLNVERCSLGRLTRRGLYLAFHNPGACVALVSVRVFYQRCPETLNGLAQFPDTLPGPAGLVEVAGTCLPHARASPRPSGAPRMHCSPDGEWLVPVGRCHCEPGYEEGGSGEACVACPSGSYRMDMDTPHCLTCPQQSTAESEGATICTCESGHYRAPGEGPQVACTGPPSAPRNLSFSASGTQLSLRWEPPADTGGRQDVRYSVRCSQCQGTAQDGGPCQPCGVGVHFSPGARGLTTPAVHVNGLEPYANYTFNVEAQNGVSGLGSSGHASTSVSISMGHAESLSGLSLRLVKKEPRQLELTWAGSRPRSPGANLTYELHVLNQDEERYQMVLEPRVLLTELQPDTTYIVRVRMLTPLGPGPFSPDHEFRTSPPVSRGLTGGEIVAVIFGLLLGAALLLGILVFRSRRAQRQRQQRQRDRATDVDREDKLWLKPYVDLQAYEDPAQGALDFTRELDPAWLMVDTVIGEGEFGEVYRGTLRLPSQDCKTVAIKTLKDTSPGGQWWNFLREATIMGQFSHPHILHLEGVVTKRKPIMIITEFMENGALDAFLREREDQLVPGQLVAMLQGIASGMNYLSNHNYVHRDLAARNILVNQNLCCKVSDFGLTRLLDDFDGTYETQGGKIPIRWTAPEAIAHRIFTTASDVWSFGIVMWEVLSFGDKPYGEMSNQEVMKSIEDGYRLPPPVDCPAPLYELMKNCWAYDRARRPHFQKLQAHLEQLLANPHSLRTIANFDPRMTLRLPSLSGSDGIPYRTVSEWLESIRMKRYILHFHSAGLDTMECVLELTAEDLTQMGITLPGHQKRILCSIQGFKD
Briefly: Inhibition of recombinant human N-terminal GST-tagged EPHA1 (569 to end residues) expressed in baculovirus infected Sf9 insect cells assessed as enzyme activity incubated for 15 mins by [gamma-33]ATP based scintillation counting method relative to control. More on the design: scale not given: the % may be the effect or the level left.

Assay [6] addresses AMP-activated protein kinase (AMPK) alpha-1/beta-1/gamma-1 (Homo sapiens) (UniProt P54619+Q9Y478+Q13131). Description: Inhibition of recombinant human C-terminal His-tagged full length AMPK alpha1/beta1/gamma1 expressed in baculovirus infected Sf9 insect cells assessed as enzyme activity incubated for 15 mins by [gamma-33]ATP based scintillation counting method relative to control. More on the design: scale not given: the % may be the effect or the level left.

Assay [7] concerns the target Prostaglandin G/H synthase 1 (Homo sapiens, UniProt P23219). Description: Inhibition of human COX1 using arachidonic acid as substrate incubated for 2 mins by ELISA method.
The target of assay [8] is Cyclin-dependent kinase 2 (Homo sapiens, UniProt P24941). Briefly: Inhibition of CDK2 (unknown origin) incubated for 40 mins by ADP-glo assay. A general note: ADP-Glo first removes unused ATP, then detects ADP through luciferase.
The next assay relates to A2780. Briefly: Antiproliferative activity against human A2780 cells assessed as reduction in cell growth incubated for 72 hrs by MTT assay. The format is functional, cell-based. To be noted: A2780, 72 h. In a few lines: (§1)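 MTT assay on MCF-7, A2780, HT29 and normal MRC5 fibroblast lines (ATCC) grown in DMEM with 10% FBS. Cells exposed to compounds for 72 h, then reduced MTT read at 570 nm.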
In general terms: Tetrazolium assays rely on reduction of a dye to a coloured formazan, in cell work by metabolically active cells.

For a further assay, the system named is HT-29. Briefly: Antiproliferative activity against human HT-29 cells assessed as reduction in cell growth incubated for 72 hrs by MTT assay. The format is functional, cell-based. To be noted: HT-29, 72 h. The procedure, abridged: as §1

Chain of Prostaglandin G/H synthase 1 (P23219 whole entry): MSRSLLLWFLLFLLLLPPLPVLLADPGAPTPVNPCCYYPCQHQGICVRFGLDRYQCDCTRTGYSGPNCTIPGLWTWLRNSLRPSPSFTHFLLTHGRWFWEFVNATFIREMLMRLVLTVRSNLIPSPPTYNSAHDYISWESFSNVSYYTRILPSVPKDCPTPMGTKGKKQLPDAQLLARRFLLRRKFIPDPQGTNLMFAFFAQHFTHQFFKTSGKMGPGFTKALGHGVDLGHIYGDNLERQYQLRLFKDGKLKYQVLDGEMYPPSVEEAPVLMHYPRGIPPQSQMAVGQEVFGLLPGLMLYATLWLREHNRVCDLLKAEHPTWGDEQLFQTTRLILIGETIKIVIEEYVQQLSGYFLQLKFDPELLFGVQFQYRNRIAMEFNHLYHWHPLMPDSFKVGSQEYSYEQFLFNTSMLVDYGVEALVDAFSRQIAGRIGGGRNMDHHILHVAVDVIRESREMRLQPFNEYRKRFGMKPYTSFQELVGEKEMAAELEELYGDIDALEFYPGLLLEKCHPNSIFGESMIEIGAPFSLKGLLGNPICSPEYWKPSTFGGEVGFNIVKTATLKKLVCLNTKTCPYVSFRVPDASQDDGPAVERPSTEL
Chain of AMP-activated protein kinase (AMPK) alpha-1/beta-1/gamma-1 (Homo sapiens) (P54619 whole entry): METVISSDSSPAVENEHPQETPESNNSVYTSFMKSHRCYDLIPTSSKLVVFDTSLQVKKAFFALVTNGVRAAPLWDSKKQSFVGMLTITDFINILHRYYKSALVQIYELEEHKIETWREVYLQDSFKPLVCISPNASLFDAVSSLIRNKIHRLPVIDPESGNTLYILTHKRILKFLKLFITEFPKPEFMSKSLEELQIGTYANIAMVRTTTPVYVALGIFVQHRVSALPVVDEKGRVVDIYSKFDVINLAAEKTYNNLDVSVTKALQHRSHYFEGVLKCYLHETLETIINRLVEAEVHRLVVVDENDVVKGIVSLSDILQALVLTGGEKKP
Chain of AMP-activated protein kinase (AMPK) alpha-1/beta-1/gamma-1 (Homo sapiens) (Q13131 whole entry partner): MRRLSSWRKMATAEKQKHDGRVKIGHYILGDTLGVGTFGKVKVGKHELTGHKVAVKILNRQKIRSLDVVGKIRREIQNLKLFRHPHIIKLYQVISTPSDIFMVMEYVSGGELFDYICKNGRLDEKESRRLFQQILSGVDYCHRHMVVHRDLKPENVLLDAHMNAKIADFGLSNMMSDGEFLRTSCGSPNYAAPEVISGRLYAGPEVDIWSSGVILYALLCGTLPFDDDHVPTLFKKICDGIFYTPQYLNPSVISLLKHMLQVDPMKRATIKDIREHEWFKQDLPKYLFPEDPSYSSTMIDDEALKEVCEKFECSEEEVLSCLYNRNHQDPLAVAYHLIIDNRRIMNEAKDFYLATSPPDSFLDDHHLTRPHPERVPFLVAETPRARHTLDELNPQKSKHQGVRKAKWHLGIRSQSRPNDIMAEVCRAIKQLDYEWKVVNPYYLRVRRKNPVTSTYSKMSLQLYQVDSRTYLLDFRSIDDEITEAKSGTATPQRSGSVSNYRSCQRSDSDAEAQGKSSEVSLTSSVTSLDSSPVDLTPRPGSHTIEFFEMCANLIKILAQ
Chain of AMP-activated protein kinase (AMPK) alpha-1/beta-1/gamma-1 (Homo sapiens) (Q9Y478 2-270 partner limits assumed): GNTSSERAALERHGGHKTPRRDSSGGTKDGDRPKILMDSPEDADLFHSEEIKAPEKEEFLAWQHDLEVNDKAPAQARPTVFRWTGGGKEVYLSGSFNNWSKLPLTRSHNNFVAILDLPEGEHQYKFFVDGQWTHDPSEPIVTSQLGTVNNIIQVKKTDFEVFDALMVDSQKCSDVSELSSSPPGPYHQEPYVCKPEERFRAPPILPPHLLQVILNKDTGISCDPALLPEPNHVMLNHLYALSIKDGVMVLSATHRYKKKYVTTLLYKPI

As for `Cc1ccc(NC(=O)c2ccc(CN3CCN(C)CC3)cc2)cc1Nc1nccc(-c2cccnc2)n1`, the Activity in assay [1] was -3%; in assay [2], 34%; in [3] it was 2%; in assay [4] it was 0%; in assay [5], 22%; in assay [6], 18%.
As for `CCC1SCC(=O)N1c1c(C#N)c2n(c1C(=O)Nc1ccccc1)CCC2` (stereo unspecified), the Activity is 26% in assay [1]; -11% in assay [2]; -9% in assay [3]; -16% in assay [4]; 4% in [5]; 2% in [6]. Further, the IC50 in assay [7] amounted to 43700 nM; in assay [8], 630 nM; in the assay on A2780, 220 nM; with HT-29, 600 nM.
On to `CC/C=N/c1c(C#N)c2n(c1C(=O)Nc1ccccc1)CCC2`, for which the Activity was -32% in assay [1]; -15% in assay [2]; -10% in assay [3]; -23% in assay [4]; -5% in assay [5]; -4% in assay [6]. Besides, the IC50 in [7] is above 100000 nM; in assay [8] it was 580 nM; in the assay on A2780, 15600 nM; with HT-29, 200 nM.
`CC(C)C/C=N/c1c(C#N)c2n(c1C(=O)Nc1ccc(Br)cc1)CCC2`: the Activity in assay [1] was 7%; in assay [2], 28%; in assay [3] it was 1%; in assay [4] it was 6%; in assay [5], 25%; in assay [6], 12%. Moreover, the IC50 is above 100000 nM in assay [7], 1270 nM in assay [8], 520 nM with A2780 and 670 nM in the assay with HT-29.

The values above are taken from ChEMBL document CHEMBL4312005, “Optimization of pyrrolizine-based Schiff bases with 4-thiazolidinone motif: Design, synthesis and investigation of cytotoxicity and anti-inflammatory potency” (Eur J Med Chem, 2020).
